“And” between values parts separate entries of the source, which are not always exact repeats. Equal values may be shown once.
Tested on: U2OS
Experiment: Multiplex assay against U2OS
Assay type: toxicity, cell-based
Conditions: human
How it was run: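 Tubulin, mitochondrial-mass and membrane-permeability phenotypes are per cents of healthy-nucleus cells. Cells were gated by CellPathfinder machine learning into Hoechst high-intensity objects or normal cells, normal cells into healthy, pyknosed or fragmented nuclei, and pyknosed cells into mitotic or apoptotic. Before that, live cells stained at seeding with Hoechst33342, BioTracker Green Microtubule Cytoskeleton Dye, MitoTracker Red and Annexin V Alexa Fluor 680 were imaged on a CQ1 microscope at 37°C and 5% CO2 after compound addition.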

[1] = 12 h, 1 µM, compound concentration 1 uM, replicate 1
[2] = 12 h, 1 µM, compound concentration 1 uM, replicate 2
[3] = 12 h, 10 µM, compound concentration 10 uM, replicate 1
[4] = 12 h, 10 µM, compound concentration 10 uM, replicate 2
[5] = 24 h, 1 µM, compound concentration 1 uM, replicate 1
[6] = 24 h, 1 µM, compound concentration 1 uM, replicate 2
[7] = 24 h, 10 µM, compound concentration 10 uM, replicate 1
[8] = 24 h, 10 µM, compound concentration 10 uM, replicate 2
[9] = 48 h, 1 µM, compound concentration 1 uM, replicate 1
[10] = 48 h, 1 µM, compound concentration 1 uM, replicate 2
[11] = 48 h, 10 µM, compound concentration 10 uM, replicate 1
[12] = 48 h, 10 µM, compound concentration 10 uM, replicate 2

For CCNC1(C(N)=O)CCN(c2ncnc3c2nc(-c2ccccc2Cl)n3-c2ccc(Cl)cc2)CC1 [OTENABANT], the “Population Apoptotic (%)” value [1] was 77%, the “Population Fragmented Nuclei (%)” value [1] was 30% and the “Population Healthy Nuclei (%)” value [1] was 60%. The “Population Hoechst High Intensity Objects (%)” value [1] was 3%, the “Population Membrane Permeable-Phenotype (%)” value [1] was 13% and the “Population Mitochondria Different-Phenotype (%)” value [1] was 7%. The “Population Mitotic Cells (%)” value [1] was 22%, the “Population Normal (%)” value [1] was 96% and the “Population Pyknosed Nuclei (%)” value [1] was 9%. The “Population Tubulin-Different-Phenotype (%)” value [1] was 4%, the “Total Cell Count” value [1] was 254 and the “Population Apoptotic (%)” value [2] was 85%. The “Population Fragmented Nuclei (%)” value [2] was 17%, the “Population Healthy Nuclei (%)” value [2] was 74% and the “Population Hoechst High Intensity Objects (%)” value [2] was 2%. The “Population Membrane Permeable-Phenotype (%)” value [2] was 11%, the “Population Mitochondria Different-Phenotype (%)” value [2] was 22% and the “Population Mitotic Cells (%)” value [2] was 14%. For the same compound, the “Population Normal (%)” value [2] was 97%, the “Population Pyknosed Nuclei (%)” value [2] was 7% and the “Population Tubulin-Different-Phenotype (%)” value [2] was 10%. The “Total Cell Count” value [2] was 93, the “Population Apoptotic (%)” value [3] was 58% and the “Population Fragmented Nuclei (%)” value [3] was 31%. The “Population Healthy Nuclei (%)” value [3] was 48%, the “Population Hoechst High Intensity Objects (%)” value [3] was 6% and the “Population Membrane Permeable-Phenotype (%)” value [3] was 81%. The “Population Mitochondria Different-Phenotype (%)” value [3] was 63%, the “Population Mitotic Cells (%)” value [3] was 41% and the “Population Normal (%)” value [3] was 93%. For the same compound, the “Population Pyknosed Nuclei (%)” value [3] was 19%, the “Population Tubulin-Different-Phenotype (%)” value [3] was 89% and the “Total Cell Count” value [3] was 211. For the same compound, the “Population Apoptotic (%)” value [4] was 70%, the “Population Fragmented Nuclei (%)” value [4] was 21% and the “Population Healthy Nuclei (%)” value [4] was 60%. For the same compound, the “Population Hoechst High Intensity Objects (%)” value [4] was 0%, the “Population Membrane Permeable-Phenotype (%)” value [4] was 65% and the “Population Mitochondria Different-Phenotype (%)” value [4] was 73%. The “Population Mitotic Cells (%)” value [4] was 30%, the “Population Normal (%)” value [4] was 99% and the “Population Pyknosed Nuclei (%)” value [4] was 18%. The “Population Tubulin-Different-Phenotype (%)” value [4] was 76%, the “Total Cell Count” value [4] was 112 and the “Population Apoptotic (%)” value [5] was 79%. The “Population Fragmented Nuclei (%)” value [5] was 26%, the “Population Healthy Nuclei (%)” value [5] was 61% and the “Population Hoechst High Intensity Objects (%)” value [5] was 3%. For the same compound, the “Population Membrane Permeable-Phenotype (%)” value [5] was 11%, the “Population Mitochondria Different-Phenotype (%)” value [5] was 5% and the “Population Mitotic Cells (%)” value [5] was 20%. The “Population Normal (%)” value [5] was 96%, the “Population Pyknosed Nuclei (%)” value [5] was 11% and the “Population Tubulin-Different-Phenotype (%)” value [5] was 7%. The “Total Cell Count” value [5] was 308, the “Population Apoptotic (%)” value [6] was 80% and the “Population Fragmented Nuclei (%)” value [6] was 24%. For the same compound, the “Population Healthy Nuclei (%)” value [6] was 62%, the “Population Hoechst High Intensity Objects (%)” value [6] was 4% and the “Population Membrane Permeable-Phenotype (%)” value [6] was 15%. The “Population Mitochondria Different-Phenotype (%)” value [6] was 15%, the “Population Normal (%)” value [6] was 95% and the “Population Pyknosed Nuclei (%)” value [6] was 13%. The “Population Tubulin-Different-Phenotype (%)” value [6] was 5%, the “Total Cell Count” value [6] was 120 and the “Population Apoptotic (%)” value [7] was 69%. The “Population Fragmented Nuclei (%)” value [7] was 29%, the “Population Healthy Nuclei (%)” value [7] was 49% and the “Population Hoechst High Intensity Objects (%)” value [7] was 3%. The “Population Membrane Permeable-Phenotype (%)” value [7] was 55%, the “Population Mitochondria Different-Phenotype (%)” value [7] was 75% and the “Population Mitotic Cells (%)” value [7] was 30%. The “Population Normal (%)” value [7] was 96%, the “Population Pyknosed Nuclei (%)” value [7] was 20% and the “Population Tubulin-Different-Phenotype (%)” value [7] was 78%. The “Total Cell Count” value [7] was 218, the “Population Apoptotic (%)” value [8] was 80% and the “Population Fragmented Nuclei (%)” value [8] was 28%. For the same compound, the “Population Healthy Nuclei (%)” value [8] was 53%, the “Population Membrane Permeable-Phenotype (%)” value [8] was 47% and the “Population Mitochondria Different-Phenotype (%)” value [8] was 72%. The “Population Mitotic Cells (%)” value [8] was 20%, the “Population Pyknosed Nuclei (%)” value [8] was 18% and the “Population Tubulin-Different-Phenotype (%)” value [8] was 62%. For the same compound, the “Total Cell Count” value [8] was 137, the “Population Apoptotic (%)” value [9] was 86% and the “Population Fragmented Nuclei (%)” value [9] was 24%. For the same compound, the “Population Healthy Nuclei (%)” value [9] was 64%, the “Population Hoechst High Intensity Objects (%)” value [9] was 1% and the “Population Membrane Permeable-Phenotype (%)” value [9] was 7%. The “Population Mitochondria Different-Phenotype (%)” value [9] was 4%, the “Population Mitotic Cells (%)” value [9] was 13% and the “Population Normal (%)” value [9] was 98%. The “Population Pyknosed Nuclei (%)” value [9] was 10%, the “Population Tubulin-Different-Phenotype (%)” value [9] was 3% and the “Total Cell Count” value [9] was 416. For the same compound, the “Population Apoptotic (%)” value [10] was 52%, the “Population Fragmented Nuclei (%)” value [10] was 16% and the “Population Healthy Nuclei (%)” value [10] was 69%. For the same compound, the “Population Hoechst High Intensity Objects (%)” value [10] was 4%, the “Population Membrane Permeable-Phenotype (%)” value [10] was 13% and the “Population Mitochondria Different-Phenotype (%)” value [10] was 10%. The “Population Mitotic Cells (%)” value [10] was 47%, the “Population Normal (%)” value [10] was 95% and the “Population Pyknosed Nuclei (%)” value [10] was 14%. The “Population Tubulin-Different-Phenotype (%)” value [10] was 9%, the “Total Cell Count” value [10] was 137 and the “Population Apoptotic (%)” value [11] was 86%. For the same compound, the “Population Fragmented Nuclei (%)” value [11] was 32%, the “Population Healthy Nuclei (%)” value [11] was 43% and the “Population Hoechst High Intensity Objects (%)” value [11] was 7%. The “Population Membrane Permeable-Phenotype (%)” value [11] was 49%, the “Population Mitochondria Different-Phenotype (%)” value [11] was 55% and the “Population Mitotic Cells (%)” value [11] was 13%. For the same compound, the “Population Normal (%)” value [11] was 92%, the “Population Pyknosed Nuclei (%)” value [11] was 23% and the “Population Tubulin-Different-Phenotype (%)” value [11] was 51%. For the same compound, the “Total Cell Count” value [11] was 269, the “Population Apoptotic (%)” value [12] was 80% and the “Population Fragmented Nuclei (%)” value [12] was 29%. The “Population Healthy Nuclei (%)” value [12] was 45%, the “Population Hoechst High Intensity Objects (%)” value [12] was 10% and the “Population Membrane Permeable-Phenotype (%)” value [12] was 43%. The “Population Mitochondria Different-Phenotype (%)” value [12] was 66%, the “Population Mitotic Cells (%)” value [12] was 20% and the “Population Normal (%)” value [12] was 89%. The “Population Pyknosed Nuclei (%)” value [12] was 24%, the “Population Tubulin-Different-Phenotype (%)” value [12] was 49% and the “Total Cell Count” value [12] was 138.

CC(=O)O[C@H]1C(=O)[C@@]2(C)[C@H]([C@H](OC(=O)c3ccccc3)[C@]3(O)C[C@H](OC(=O)[C@H](O)[C@@H](NC(=O)c4ccccc4)c4ccccc4)C(C)=C1C3(C)C)[C@]1(OC(C)=O)CO[C@@H]1C[C@@H]2O [PACLITAXEL] was tested, and the “Population Apoptotic (%)” value [3] was 64% and 59%, the “Population Fragmented Nuclei (%)” value [3] was 28% and 29% and the “Population Healthy Nuclei (%)” value [3] was 46% and 43%. For the same compound, the “Population Hoechst High Intensity Objects (%)” value [3] was 8% and 3%, the “Population Membrane Permeable-Phenotype (%)” value [3] was 23% and 12% and the “Population Mitochondria Different-Phenotype (%)” value [3] was 25% and 38%. The “Population Mitotic Cells (%)” value [3] was 35% and 40%, the “Population Normal (%)” value [3] was 91% and 96% and the “Population Pyknosed Nuclei (%)” value [3] was 24% and 26%. For the same compound, the “Population Tubulin-Different-Phenotype (%)” value [3] was 16% and 7%, the “Total Cell Count” value [3] was 200 and 236 and the “Population Apoptotic (%)” value [4] was 71% and 72%. The “Population Fragmented Nuclei (%)” value [4] was 16% and 22%, the “Population Healthy Nuclei (%)” value [4] was 60% and 63% and the “Population Hoechst High Intensity Objects (%)” value [4] was 2%. The “Population Membrane Permeable-Phenotype (%)” value [4] was 10% and 4%, the “Population Mitochondria Different-Phenotype (%)” value [4] was 30% and 46% and the “Population Mitotic Cells (%)” value [4] was 28% and 27%. For the same compound, the “Population Normal (%)” value [4] was 97%, the “Population Pyknosed Nuclei (%)” value [4] was 23% and 14% and the “Population Tubulin-Different-Phenotype (%)” value [4] was 14% and 8%. For the same compound, the “Total Cell Count” value [4] was 94 and 79, the “Population Apoptotic (%)” value [7] was 69% and 64% and the “Population Fragmented Nuclei (%)” value [7] was 33% and 27%. For the same compound, the “Population Healthy Nuclei (%)” value [7] was 36% and 49%, the “Population Hoechst High Intensity Objects (%)” value [7] was 4% and 5% and the “Population Membrane Permeable-Phenotype (%)” value [7] was 21% and 13%. The “Population Mitochondria Different-Phenotype (%)” value [7] was 44% and 34%, the “Population Mitotic Cells (%)” value [7] was 30% and 35% and the “Population Normal (%)” value [7] was 95% and 94%. The “Population Pyknosed Nuclei (%)” value [7] was 29% and 23%, the “Population Tubulin-Different-Phenotype (%)” value [7] was 13% and 12% and the “Total Cell Count” value [7] was 198 and 233. The “Population Apoptotic (%)” value [8] was 58% and 85%, the “Population Fragmented Nuclei (%)” value [8] was 25% and the “Population Healthy Nuclei (%)” value [8] was 48% and 50%. For the same compound, the “Population Hoechst High Intensity Objects (%)” value [8] was 7%, the “Population Membrane Permeable-Phenotype (%)” value [8] was 15% and 9% and the “Population Mitochondria Different-Phenotype (%)” value [8] was 52%. For the same compound, the “Population Mitotic Cells (%)” value [8] was 41% and 15%, the “Population Normal (%)” value [8] was 92% and the “Population Pyknosed Nuclei (%)” value [8] was 26% and 24%. For the same compound, the “Population Tubulin-Different-Phenotype (%)” value [8] was 18% and 9%, the “Total Cell Count” value [8] was 95 and 90 and the “Population Apoptotic (%)” value [11] was 76% and 82%. The “Population Fragmented Nuclei (%)” value [11] was 35% and 39%, the “Population Healthy Nuclei (%)” value [11] was 30% and 25% and the “Population Hoechst High Intensity Objects (%)” value [11] was 12% and 13%. The “Population Membrane Permeable-Phenotype (%)” value [11] was 27% and 25%, the “Population Mitochondria Different-Phenotype (%)” value [11] was 29% and 25% and the “Population Mitotic Cells (%)” value [11] was 23% and 17%. For the same compound, the “Population Normal (%)” value [11] was 87% and 86%, the “Population Pyknosed Nuclei (%)” value [11] was 33% and 34% and the “Population Tubulin-Different-Phenotype (%)” value [11] was 16% and 14%. The “Total Cell Count” value [11] was 203 and 246, the “Population Apoptotic (%)” value [12] was 70% and 91% and the “Population Fragmented Nuclei (%)” value [12] was 27% and 37%. The “Population Healthy Nuclei (%)” value [12] was 31% and 34%, the “Population Hoechst High Intensity Objects (%)” value [12] was 8% and 15% and the “Population Membrane Permeable-Phenotype (%)” value [12] was 14% and 6%. For the same compound, the “Population Mitochondria Different-Phenotype (%)” value [12] was 50% and 44%, the “Population Normal (%)” value [12] was 91% and 84% and the “Population Pyknosed Nuclei (%)” value [12] was 41% and 27%. The “Population Tubulin-Different-Phenotype (%)” value [12] was 25% and 13% and the “Total Cell Count” value [12] was 98.

Source: ChEMBL document CHEMBL5058577, “EUbOPEN Chemogenomics Library 2 (Multiplex)” (2022)
